Here are results for two substances from article PMC7722202 (Angewandte Chemie (International ed. in English), 2020).

For series [1], the system named is HeLa cells. Put plainly: Mitochondrial membrane potential with JC-1 probe, live-cell confocal microscopy. It counts as cell-based, human. As to conditions: 2 μM JC-1 probe, excitation 488 nm, NP5 after 30 min incubation. In outline: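 Live HeLa cells were exposed to the test peptide materials for set times, then stained with 2 μM JC-1 followed by Hoechst 33342 before imaging. Confocal microscopy, both channels excited at 488 nm: monomer green at 510–550 nm, J-aggregate red at 585–649 nm; nuclei at ex 405/em 420–480 nm. Green and red fluorescence were compared. CCCP was run alongside.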

Series [2] is described as follows: Hydrodynamic diameter by dynamic light scattering. In kind it is physicochemical. As to conditions: DLS; nanoparticles via photo-PISA at solids content of 15 wt.%.
Series [3] concerns HeLa cells. It counts as cell-based, human.

On to “poly[(KLAAm10-co-DMA10)-b-(DAAm280-co-DMA120)] [NP5]”, for which the “red fluorescence of JC-1 J-aggregates (mitochondrial membrane potential)” value with HeLa cells [1] is reported as “almost no red emission”. “poly[(KLAAm10-co-DMA30)-b-(DAAm280-co-DMA120)] [NP3]”: in series [2], the “Dh (hydrodynamic diameter)” value turned out to be 105 nm. In addition, in the series with HeLa cells [3], the “cytotoxicity in HeLa cells” value is reported as “dose-dependent cytotoxicity”.
